# Source: PubChem BioAssay (several laboratories)
# STAT3 activator – activators of IL-6 induced STAT3 signaling; AID 871; activation (% of control), % at 5.6 µM; 0.91% of 190,000 active; U3A cells, IL-6 STAT3-luciferase reporter, luminescence; 100% = signal with IL-6 EC80 alone;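 active = activation above the screen-wide mean of compound activation plus 3 SD, cut at about 130% in these data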;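 also: 0% = background luminescence of wells with medium and substrate only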
#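 Material: STAT3-luciferase reporter U3A cells; Probe or stimulus: IL-6 (33 ng/mL); Incubation: compound pre-incubation 1 h before IL-6, then 6 h stimulation at 37 °C; Technique: luminescence from STAT3-driven luciferase reporter; Evaluation: % activation versus median of IL-6-stimulated wells; Controls: IL-6-only high control.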
# STAT1 act – increases IFN-gamma driven STAT1 reporter signal; 2.6% of 200,000 active; AID 932; NIH 3T3 STAT1-luciferase reporter, luminescence; 100% = IFN-gamma alone, no compound; activation (% of control), % at 5.5 µM;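 active = activation above the screen-wide mean activation plus 3 SD, cut at about 130% in these data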;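 also: raw ratio to IFN-gamma control signal so 100% means no change and 0% no light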
# NF-kB neuron act – raises NF-kB expression in human neuronal cells; 1.6% of 190,000 active; fold change at 12.5 µM; NF-kB reporter expression; hits give high values; in the data active = fold change above about 3.3
# STAT1 blocker – inhibitors of IFN-gamma induced STAT1 signaling | NIH 3T3 STAT1-luciferase reporter, luminescence | inhibition, % at 5.5 µM | 0.35% of 200,000 active;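 active = inhibition above a set limit, the mean inhibition across all tested compounds plus 3 SD, cut at about 34% in these data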;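 also: 0% = IFN-gamma with DMSO and 100% = IFN-gamma with 300 µM nifuroxazide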
# STAT3 inh – reduces IL-6 driven STAT3 reporter signal. AID 862. U3A cells, IL-6 STAT3-luciferase reporter, luminescence; host cell line lacks STAT1. 0.89% of 190,000 active. inhibition, % at 5.5 µM;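 active = inhibition above the mean inhibition across all screened compounds plus 3 SD, cut at about 44% in these data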;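 also: 0% = DMSO only wells and 100% = 100 µM nifuroxazide control wells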
# APP 5'UTR act – APP 5'UTR luciferase reporter activation | activation, % at 2 µM | SH-SY5Y APP 5'UTR luciferase reporter, luminescence; zero percent = DMSO vehicle wells | 1% of 190,000 active;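 active = activation above a set limit, based on mean plus 3 SD of controls, cut at about 140% in these data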
# STAT1 act conf – confirmation of STAT1 signaling activators. shares compounds with STAT1 act. NIH 3T3 STAT1-luciferase reporter, IFN-gamma potentiation, luminescence; 100% = IFN-gamma EC80 alone, no compound. activation (% of control), % at 5.7 µM. 97% of 1,200 active;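 active = activation above a set limit carried over from the earlier primary STAT1 screen, cut at about 140% in these data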;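 also: simple ratio to median IFN-gamma plus DMSO wells so 0% means no light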
# NFkB act STAT1ct – counter-screen for STAT1 activators: NF-kappaB activation. shares compounds with STAT1 act. HEK293T NF-kB luciferase reporter, TNF-alpha stimulated, luminescence; 100% = TNF-alpha with vehicle only. activation (% of control), % at 5.7 µM. 43% of 1,200 active;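 active = activation above the mean of solvent-only control wells plus 3 SD, set per campaign, cut at about 130% in these data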;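 also: TNF-alpha given at a submaximal dose yielding about 80% of full reporter signal; values are well signal over median control so 100% means no change and 0% no light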
# STAT3 act 2 – activates human STAT3, counter-screen to STAT1 activators. U3A cells STAT3-luciferase reporter, IL-6, luminescence; cells lack STAT1; 100 = IL-6 alone, no compound effect. shares compounds with STAT1 act. 46% of 1,200 active. activation (% of control), % at 5.7 µM. AID 1316;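 active = activation above the solvent-only control well mean plus 3 SD, set per plate batch, cut at about 110% in these data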;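 also: 0% = no luminescence and 100% = median IL-6 plus DMSO wells; higher means more STAT3 reporter activation so hits are non-selective activators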
# * hit, by the source's call; x = no result given. Compounds with a hit are over-represented: about 5.1% of the library has one in this group of screens.
SMILES,STAT3 activator,STAT1 act,NF-kB neuron act,STAT1 blocker,STAT3 inh,APP 5'UTR act,STAT1 act conf,NFkB act STAT1ct,STAT3 act 2
COc1ccc(-n2cccc2/C=C2/NC(=O)N(c3cccc(Cl)c3)C2=O)cc1,106,111,0.86,-13,-3,23,x,x,x
COc1ccc(-c2csc(Nc3ncccc3C)n2)cc1,104,185*,12*,-89,-1,154*,253*,143*,106
O=C(CCCn1c(=O)[nH]c2cc(Cl)ccc2c1=O)NCCCN1CCN(c2ccc(F)cc2)CC1,95,89,1.1,11,10,1,x,x,x
Cc1nnc(NC(=O)CSc2nc3c(c(=O)n(C)c(=O)n3C)n2C(C)C)s1,93,100,0.78,-3,13,18,x,x,x
Cc1ccc(/C=N/Nc2nc3ccccc3[nH]2)s1,121,157*,3.8*,-63,-18,135*,190*,149*,121*
Cn1cccc1C(=O)C(=O)Nc1ccc(F)c(F)c1,94,154*,5.2*,-60,10,139*,193*,133,107
CC1CCc2nc(NC(=O)C3CCCO3)sc2C1 (centres undefined),90,161*,3.5*,-66,12,172*,189*,103,96
Cc1cc(C)cc(N=c2c([N+](=O)[O-])nn(-c3ccc4c(c3)OCCO4)n2O)c1,92,102,0.45,-4,17,-23,x,x,x
C=CCOC(=O)C1=C[C@H](c2cn(C(C)=O)c3ccccc23)C[C@H](OCCCCO)O1,x,74,1.1,29,x,1,x,x,x
CCOc1ccc2nc(N3CCCCCC3)sc2c1,76,191*,7.2*,-98,29,194*,246*,144*,106
COC(=O)C(CC(C)C)NC(=O)c1cccs1 (centres undefined),89,97,0.97,1,14,21,x,x,x
Fc1ccc2nc(Nc3nc4cc5c(cc4s3)OCCO5)sc2c1,97,166*,1.6,-74,4,102,194*,125,105
Cc1[nH]nc(-c2ccc(O)c(C)c2O)c1-c1cnn(-c2ccccc2)c1,89,97,0.51,3,16,21,x,x,x
N/C(=N\OC(=O)COc1ccc(Cl)cc1Br)c1ccncc1,99,157*,5.8*,-63,7,120,198*,142*,122*
CC(=O)c1cnc2c(-c3ccccc3)cnn2c1C,85,121,1.3,-23,21,13,x,x,x
COc1cc(/C=N/NC(=O)Cn2nnc3ccccc32)ccc1O,106,108,1.1,-9,2,13,x,x,x
O=C(N/N=C\c1ccco1)Nc1cccc(Cl)c1,102,153*,3.3*,-60,-6,80,172*,133*,106
Cc1cccnc1Nc1nc(-c2ccccn2)cs1,102,256*,7.5*,-156,-2,-93,261*,168*,109
Cc1ccc(NCc2nc3ccccc3n2C)cc1,127,153*,5.3*,-58,-26,175*,183*,133,190*
CCN(Cc1nc2ccccc2c(=O)[nH]1)Cc1cc(=O)oc2cc(OC)ccc12,92,92,0.85,9,15,-11,x,x,x
COc1ccc(OCC(=O)NNC(=O)C(=O)N2CCCC2)cc1,100,89,1.4,12,1,-1,x,x,x
CNS(=O)(=O)c1cccc(C(=O)OCC(=O)N(Cc2ccccc2)C(C)(C)C)c1,99,100,1.2,0,3,4,x,x,x
Cc1cccc(CN2CCSc3sccc3C2=O)c1,84,97,1,3,27,-13,x,x,x
CCOC(=O)c1sc2nc(-c3cccnc3)ccc2c1N,93,176*,8.2*,-85,11,156*,251*,141*,115*
CCOC(=O)c1[nH]c2ccccc2c1NC(=O)CN(C)C,106,95,1.1,6,-3,13,x,x,x
SMILES,STAT3 activator,STAT1 act,NF-kB neuron act,STAT1 blocker,STAT3 inh,APP 5'UTR act,STAT1 act conf,NFkB act STAT1ct,STAT3 act 2
CN(C)c1ccc(C(=O)OCC(=O)c2cccs2)cc1,70,172*,5.2*,-79,37,103,215*,123,104
COc1ccc(S(=O)(=O)CC2(O)CCN(C(=O)CC(C)C)CC2)cc1,104,101,1.2,-1,4,-5,x,x,x
CC1=NN(c2nc(-c3ccc(C)cc3)cs2)C(=O)C1N=Nc1ccccc1O (centres undefined),104,108,1.8,-10,-2,-52,x,x,x
COc1ccc(Nc2nc3ccccc3s2)cc1,98,159*,7.2*,-61,5,164*,224*,143*,106
O=C(Nc1nc2c(s1)CN(Cc1ccccc1)CC2)C1CCC1,117,125,1.9,-27,-20,9,x,x,x
CC(=O)NC1C(=O)N(C)c2ccc(Br)cc21 (centres undefined),102,93,0.99,8,2,-3,x,x,x
COc1ccc2nc(SCc3ccccc3C)nc(C)c2c1,101,108,1.8,-9,-2,72,x,x,x
c1ccc(-c2csc(Nc3ncccn3)n2)cc1,99,157*,2.8,-64,3,163*,240*,113,95
CCn1cnc2sc(-c3ccccc3)cc2c1=O,108,158*,5.4*,-64,1,182*,205*,130,109
CN(C)/C=C1\C(=O)N(c2ccc([N+](=O)[O-])cc2)N=C1c1ccccc1,118,184*,1.1,-92,-9,31,173*,126,120*
COc1ccccc1C/C(N)=N/OC(=O)c1ccc2c(c1)OCO2,98,106,1.4,-7,6,13,x,x,x
COC(=O)Cc1c(C)nc2nc(NCc3cccc([N+](=O)[O-])c3)[nH]n2c1=O,104,101,0.96,-1,2,-4,x,x,x
Cc1ccc2nc(-c3ccc(NC(=O)c4ccco4)cc3)[nH]c2c1,91,160*,2.8,-73,14,113,187*,136*,105
COc1ccc(NC(=O)CNc2cc(S(=O)(=O)N3CCOCC3)ccc2NCC2CCCO2)cc1 (centres undefined),87,99,1.4,-1,20,-19,x,x,x
CCOC(=O)c1c(C)nc2c3ccccc3ccn12,114,153*,5*,-57,-12,160*,202*,131,120*
